Entries after “also recorded” stand apart in the source; their conditions may differ. Values belong to the compound of their own block, whether it stands above or below them.
How the values were obtained:
HscA386(T212V) = assay: 2D 1H-15N TROSY-HSQC nucleotide binding to HscA386; set-up: species or system Escherichia coli; conditions: TED buffer lacking Mg2+, pH 7.5, 10 mM ATP
Summary of the method: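 0.3 mM [U-15N]-labelled NBD construct (expressed in Rosetta Blue DE3 in M9 medium with 1 g/L 15NH4Cl, 0.4 mM IPTG, 4 h). Solvent was TED buffer with 7% D2O and 0.02% sodium azide. 2D 1H–15N TROSY-HSQC spectra were taken without nucleotide and with 10 mM ATP at 25 °C, 800 MHz, and compared.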

HscA [1] = assay: ATPase activity as a function of ATP concentration; format: biochemical, Escherichia coli; conditions: for Vmax from Michaelis-Menten fit: 2–1000 μM ATP, 1 μM HscA, HMKD pH 7.3, 25 °C, n = 3; for apparent ATP binding affinity, comparison of HscA386 and HscA395: from Km comparison
Summary of the method: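 NBD constructs (stop codons at residue 387 or 396; DEAE then Superdex 75 purification) were used at 1 μM in HMKD (50 mM HEPES pH 7.3, 150 mM KCl, 10 mM MgCl2, 1 mM DTT), 25 °C. ATP was 2, 4, 10, 40, 100 and 1000 μM. Pi release was monitored continuously by EnzChek coupled assay at 360 nm against a Pi standard curve. Means of three replicates were fit by nonlinear Michaelis–Menten regression for Km and Vmax.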

HscA [2] = assay: Steady-state ATPase assay of HscA variants; format: biochemical, Escherichia coli; conditions: for fold increase in ATPase activity vs HscA386 / fold increase in ATPase activity vs WT HscA: 1 μM HscA, 1 mM ATP, HMKD pH 7.3, 25 °C; for fold increase in ATPase activity vs HscA386: relative to HscA386; for fold increase in ATPase activity vs WT HscA: relative to WT HscA
Summary of the method: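 Steady-state hydrolysis at 25 °C in HMKD (50 mM HEPES pH 7.3, 150 mM KCl, 10 mM MgCl2, 1 mM DTT) with 1 μM HscA variant and 1 mM ATP. Pi release was followed continuously by EnzChek enzyme-coupled assay at 360 nm and converted via a Pi standard curve to min–1. Three or more replicates. Linker peptide was dissolved in HMKD with 10% DMSO and added at 5–500 μM final.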

[3] = Differential scanning fluorimetry; format: physicochemical; conditions: relative to HscA386
Summary of the method: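 2 μM protein in 5 mM HEPES pH 7.3, 10 mM MgCl2, 10 mM KCl with 10 μM SYPRO orange, in triplicate. Heated 15–99 °C in a real-time PCR instrument; excitation 492 nm, emission 610 nm. Tm was taken where the first derivative of fluorescence reached its minimum.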

HscA389 = assay: Steady-state ATPase assay of HscA389 with HscB or IscU; format: biochemical, Escherichia coli; conditions: 50:1 molar ratio (50 μM HscB or IscU), 25 °C, n = 3
Summary of the method: (§1)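 HscB or IscU (50-fold molar excess, 50 μM) was added to 1 μM HscA variant (full-length WT or NBD construct). Reactions used HMKD buffer pH 7.3 with 1 mM ATP at 25 °C. Phosphate release was monitored continuously by EnzChek coupled assay at 360 nm, calibrated with a Pi standard curve. Three or more replicates.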

WT HscA [4] = conditions: J-domain interactions; cited from earlier work
HscA386 [5] = assay: Steady-state ATPase assay of HscA386; format: biochemical, Escherichia coli; conditions: for effect on ATPase activity of HscA386: 50:1 molar ratio (50 μM HscB or IscU), 25 °C, n = 3; for effect on ATPase activity of HscA386 by linker peptide: 5–500 μM linker peptide, 1 μM HscA386, HMKD with 10% DMSO
IscU = conditions: cited from earlier work
HscA395 = assay: Steady-state ATPase assay of HscA395 with HscB or IscU; format: biochemical, Escherichia coli; conditions: 50:1 molar ratio (50 μM HscB or IscU), 25 °C, n = 3
Summary of the method: as §1

WT HscA [6] = assay: Steady-state ATPase assay of WT HscA with HscB or IscU; format: biochemical, Escherichia coli; conditions: for effect on ATPase activity of WT HscA: 50-fold molar excess of HscB or IscU, 25 °C, n = 3
Summary of the method: as §1

[7] = Solubility of linker peptide; format: physicochemical; conditions: TED buffer pH 7.5 without DMSO, upper limit concentration of 3 mM
HscA386 [8] = assay: 2D 1H-15N TROSY-HSQC linker peptide binding to HscA386; set-up: species or system Escherichia coli; conditions: 0.2 mM [U-15N]HscA386, 3 mM linker peptide (15-fold molar excess), TED buffer, 900 MHz

Compound: Nc1ncnc2c1ncn2[C@@H]1O[C@H](COP(=O)(O)OP(=O)(O)OP(=O)(O)O)[C@@H](O)[C@H]1O [ATP]
- ATP binding in the absence of Mg2+ (TROSY-HSQC) (HscA386(T212V)): nearly superimposable

Compound: HscA386: isolated nucleotide-binding domain (NBD) of HscA
- Vmax from Michaelis-Menten fit (HscA [1]): 0.039 ± 0.001 min^–1
- apparent ATP binding affinity, comparison of HscA386 and HscA395 (HscA [1]): equivalent; also recorded: identical within experimental error

Compound: HscA389: NBD of HscA containing a short (three-amino acid) linker peptide, LLL motif
- fold increase in ATPase activity vs HscA386 (HscA [2]): 7 fold
- fold increase in ATPase activity vs WT HscA (HscA [2]): 9 fold

- fold faster ATP hydrolysis than HscA386 in the presence of linker peptide (HscA [2]; relative to HscA386 + 500 μM linker peptide): 3 fold
Compound: HscA395: NBD of HscA containing the full-length (nine-amino acid) linker peptide
- basal thermostability vs HscA386 [3]: higher than those of HscA386; also recorded: increases basal thermostability in comparison to that of HscA386
- Vmax from Michaelis-Menten fit (HscA [1]): 0.446 ± 0.016 min^–1
- apparent ATP binding affinity, comparison of HscA386 and HscA395 (HscA [1]): equivalent; also recorded: identical within experimental error
- fold increase in ATPase activity vs HscA386 (HscA [2]): 13 fold
- fold increase in ATPase activity vs WT HscA (HscA [2]): 17 fold

Compound: HscB: Hsp40-type cochaperone of HscA
- effect on ATPase activity of HscA389 (HscA389): not affected; also recorded: did not elicit any stimulation of ATPase activity
- HscB-mediated activation of full-length HscA ATPase activity (WT HscA [4]): sensitive to HscB-mediated activation of ATPase activity
- effect on ATPase activity of HscA386 (HscA386 [5]): not affected; also recorded: did not elicit any stimulation of ATPase activity; also recorded: neither the isolated NBD (HscA386) nor the NBD with a full interdomain liker (HscA395) was receptive to ATPase stimulation
- preferential binding to conformational state of IscU (IscU): binds preferentially to the S-state
- effect on ATPase activity of HscA395 (HscA395): not affected; also recorded: did not elicit any stimulation of ATPase activity; also recorded: neither the isolated NBD (HscA386) nor the NBD with a full interdomain liker (HscA395) was receptive to ATPase stimulation
- fold increase in ATPase activity of WT HscA (WT HscA [6]; 1 μM WT HscA with 50 μM HscB): 8 factor
- effect on ATPase activity of WT HscA (WT HscA [6]): enhanced

Compound: IscU: scaffold protein, substrate of HscA
- effect on ATPase activity of HscA389 (HscA389): no effect on the ATPase activities of any of the NBD variants; also recorded: not affected
- effect on ATPase activity of HscA386 (HscA386 [5]): no effect on the ATPase activities of any of the NBD variants; also recorded: not affected
- effect on ATPase activity of HscA395 (HscA395): no effect on the ATPase activities of any of the NBD variants; also recorded: not affected
- effect on ATPase activity of WT HscA (WT HscA [6]): enhanced

Compound: LLLDVIPLS [linker peptide]
- effect on ATPase activity of HscA386 by linker peptide (HscA386 [5]): A concentration dependence was observed
- effect on ATPase activity of HscA386 by linker peptide (HscA386 [5]; listed as synthetic peptide): stimulated its ATPase activity
- solubility of linker peptide in TED buffer [7]: partially dissolved
- binding of linker peptide to HscA386 (chemical shift perturbation) (HscA386 [8]): widespread chemical shift perturbations, including distinct broadening of some signals; also recorded: relatively weaker binding interactions; also recorded: weakly binding
- binding of linker peptide to HscA386 (chemical shift perturbation) (HscA386 [8]; listed as synthetic peptide): widespread NMR chemical shift perturbations indicative of a binding interaction
